Test results published in ChEMBL document CHEMBL1129471, “Orally active squalene synthase inhibitors: bis((acyloxy)alkyl) prodrugs of the alpha-phosphonosulfonic acid moiety” (J Med Chem, 1996).

What was measured:
Type in all cases: functional
Rattus norvegicus [1] = assay: Compound was tested for inhibition of cholesterol biosynthesis in rats by oral dose of 28 uM/Kg; conditions: at 28 µmol/kg
Rattus norvegicus [2] = species: Rattus norvegicus; assay: (§1) Esterase susceptibility was determined from the initial rate of aldehyde release upon incubation of the prodrug with homogenized rat small intestinal mucosa relative to compound 9
Rattus norvegicus [3] = assay: Compound was tested for inhibition of cholesterol biosynthesis in rats by oral dosing (po).
Outline: (§2)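 Fasted rats, dosed orally or intravenously as the line states; the read-out is inhibition of cholesterol biosynthesis from acetate.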

Rattus norvegicus [4] = assay: Compound was tested for inhibition of cholesterol biosynthesis in rats by intravenous (iv) dosing.; outline: as §2
Rattus norvegicus [5] = assay: Compound was tested for inhibition of cholesterol biosynthesis in rats by intravenous (iv) dose of 4 uM/Kg; outline: as §2
Rattus norvegicus [6] = assay: Compound was tested for inhibition of cholesterol biosynthesis in rats by intravenous (iv) dose of 22 uM/Kg; outline: as §2
Rattus norvegicus [7] = species: Rattus norvegicus; assay: as §1; remark: listed apart in the source
Outline: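 A rat intestinal mucosal esterase preparation was incubated with 200 μM prodrug in 20 mM Tris, pH 7.0, at 37 °C. Timed aliquots were quenched with 0.5 M sodium acetate, pH 3.8. Released aldehyde was measured colorimetrically with methylbenzothiazolinehydrazone/ferric chloride (A625) against an aldehyde standard curve. Initial rate is given as pmol aldehyde/min per esterase unit, normalised to a reference prodrug.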

| SMILES | Relative esterase susceptibility (Rattus norvegicus [2]) | ED50 (Rattus norvegicus [3]) [µmol/kg] | ED50 (Rattus norvegicus [4]) [µmol/kg] | other results |
| --- | --- | --- | --- | --- |
| CC(C)C(=O)OC(OP(=O)(OC(OC(=O)C(C)C)C(C)C)C(CCCc1cccc(Oc2ccccc2)c1)S(=O)(=O)[O-])C(C)C.[K+] (centres undefined) |  |  |  | Inhibition (Rattus norvegicus [1]): -45% |
| CCC(=O)OC(C)OP(=O)(OC(C)OC(=O)CC)C(CCCc1cccc(Oc2ccccc2)c1)S(=O)(=O)[O-].[K+] (centres undefined) | 17 | 12.6 |  |  |
| CCC(=O)OC(OP(=O)(OC(OC(=O)CC)C(C)C)C(CCCc1cccc(Oc2ccccc2)c1)S(=O)(=O)O)C(C)C (centres undefined) |  | 7.9 |  |  |
| CC(C)(C)C(=O)OCOP(=O)(OCOC(=O)C(C)(C)C)C(CCCc1cccc(Oc2ccccc2)c1)S(=O)(=O)[O-].[K+] (centres undefined) | 15 | 3.5 | 1.7 |  |
| CC(C)=CCC/C(C)=C/CC/C(C)=C/CCCC(P(=O)(OCOC(=O)CC1CCCCC1)OCOC(=O)CC1CCCCC1)S(=O)(=O)[O-].[K+] (centres undefined) | 0.49 | 4.1 |  | Inhibition (Rattus norvegicus [5]): -35% |
| CC(C)=CCC/C(C)=C/CC/C(C)=C/CCCC(P(=O)(O)O)S(=O)(=O)O (centres undefined) |  | 16.5 | 0.25 |  |
| CC(OC(=O)C(C)(C)C)OP(=O)(OC(C)OC(=O)C(C)(C)C)C(CCCc1cccc(Oc2ccccc2)c1)S(=O)(=O)[O-].[K+] (centres undefined) | 0.45 | 12.8 |  |  |
| CC(C)=CCC/C(C)=C/CC/C(C)=C/CCCC(P(=O)(OC(C)OC(=O)C(C)(C)C)OC(C)OC(=O)C(C)(C)C)S(=O)(=O)[O-].[K+] (centres undefined) | 0.2 |  |  | Inhibition (Rattus norvegicus [1]): -35% |
| CC(C)=CCC/C(C)=C/CC/C(C)=C/CCCC(P(=O)(OC(C)OC(=O)c1ccccc1)OC(C)OC(=O)c1ccccc1)S(=O)(=O)[O-].[K+] (centres undefined) | 0.21 |  |  | Inhibition (Rattus norvegicus [1]): -33% |
| CC(OC(=O)C(C)C)OP(=O)(OC(C)OC(=O)C(C)C)C(CCCc1cccc(Oc2ccccc2)c1)S(=O)(=O)O (centres undefined) |  | 10.1 |  |  |
| CCC(=O)OC(OP(=O)(OC(OC(=O)CC)C(C)C)C(CCC/C=C(\C)CC/C=C(\C)CCC=C(C)C)S(=O)(=O)[O-])C(C)C.[K+] (centres undefined) | 1.1 |  |  | Inhibition (Rattus norvegicus [1]): -43% |
| O=P(O)(O)C(CCCc1cccc(Oc2ccccc2)c1)S(=O)(=O)O (centres undefined) |  | 19.5 | 0.2 |  |
| CC(C)=CCC/C(C)=C/CC/C(C)=C/CCCC(P(=O)(OCOC(=O)C(C)(C)C)OCOC(=O)C(C)(C)C)S(=O)(=O)[O-].[K+] (centres undefined) | 1 | 3.9 |  | Inhibition (Rattus norvegicus [6]): -40% |
| CCC(=O)OC(C)OP(=O)(OC(C)OC(=O)CC)C(CCC/C=C(\C)CC/C=C(\C)CCC=C(C)C)S(=O)(=O)[O-].[K+] (centres undefined) | 1.7 | 11.6 | 7 |  |
| CC(C)=CCC/C(C)=C/CC/C(C)=C/CCCC(P(=O)(OCOC(=O)C(C)C)OCOC(=O)C(C)C)S(=O)(=O)[O-].[K+] (centres undefined) |  | 18.8 | 1.7 | Relative esterase susceptibility (Rattus norvegicus [7]): 8.1 |
| CCC(=O)OC(CC)OP(=O)(OC(CC)OC(=O)CC)C(CCCc1cccc(Oc2ccccc2)c1)S(=O)(=O)O (centres undefined) |  | 10.9 |  |  |
| CC(C)=CCC/C(C)=C/CC/C(C)=C/CCCC(P(=O)(OCOC(=O)c1ccccc1)OCOC(=O)c1ccccc1)S(=O)(=O)[O-].[K+] (centres undefined) | 1.5 | 15 | 1.5 |  |
| CCCCCCC(=O)OCOP(=O)(OCOC(=O)CCCCCC)C(CCC/C=C(\C)CC/C=C(\C)CCC=C(C)C)S(=O)(=O)[O-].[K+] (centres undefined) | 6.5 | 14 | 0.18 |  |
